Measurements as given in ChEMBL document CHEMBL1156303, “Synthesis and SAR of N-(4-(4-alklylpiperazin-1-yl)phenyl)benzamides as muscarinic acetylcholine receptor subtype 1 (M1) anatgonists” (Bioorg Med Chem Lett, 2010).

How the values were obtained:
[1] = biological target: T1, Muscarinic acetylcholine receptor M2 (Homo sapiens, UniProt P08172); experiment: Antagonist activity at human muscarinic M2 receptor expressed in CHO-K1 cells coexpressing Gqi5 chimeric G-protein assessed as inhibition of acetylcholine-induced calcium mobilization; assay type: functional, cell-based
T1 sequence (P08172 whole entry): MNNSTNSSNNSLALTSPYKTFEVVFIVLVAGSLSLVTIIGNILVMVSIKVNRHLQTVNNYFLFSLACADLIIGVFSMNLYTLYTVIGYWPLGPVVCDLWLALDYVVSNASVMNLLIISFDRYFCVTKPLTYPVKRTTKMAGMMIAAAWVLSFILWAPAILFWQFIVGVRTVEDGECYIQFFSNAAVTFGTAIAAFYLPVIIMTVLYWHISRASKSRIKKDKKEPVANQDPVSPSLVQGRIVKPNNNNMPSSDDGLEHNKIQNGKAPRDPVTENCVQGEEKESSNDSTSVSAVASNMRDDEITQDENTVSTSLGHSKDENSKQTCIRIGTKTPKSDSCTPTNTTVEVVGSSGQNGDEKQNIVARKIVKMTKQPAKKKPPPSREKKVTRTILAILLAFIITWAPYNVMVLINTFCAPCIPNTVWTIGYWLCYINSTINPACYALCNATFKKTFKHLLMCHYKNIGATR
How it was run: (§1)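 Stable muscarinic cell lines (hM2 and hM4 stably transfected with Gqi5 chimera) plated overnight, then loaded with 2 µM Fluo-4 AM in HBSS with 20 mM HEPES and 2.5 mM probenecid, pH 7.4, for 45 min at 37°C. Dye replaced with assay buffer. Cells pre-incubated with compound at 10 µM or across a concentration-response curve, then challenged with sub-maximal acetylcholine or carbachol. Read-out: calcium mobilization.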

[2] = biological target: T2, Muscarinic acetylcholine receptor M5 (Homo sapiens, UniProt P08912); experiment: Antagonist activity at human muscarinic M5 receptor expressed in CHO-K1 cells assessed as inhibition of acetylcholine-induced calcium mobilization; assay type: functional, cell-based
T2 sequence (P08912 whole entry): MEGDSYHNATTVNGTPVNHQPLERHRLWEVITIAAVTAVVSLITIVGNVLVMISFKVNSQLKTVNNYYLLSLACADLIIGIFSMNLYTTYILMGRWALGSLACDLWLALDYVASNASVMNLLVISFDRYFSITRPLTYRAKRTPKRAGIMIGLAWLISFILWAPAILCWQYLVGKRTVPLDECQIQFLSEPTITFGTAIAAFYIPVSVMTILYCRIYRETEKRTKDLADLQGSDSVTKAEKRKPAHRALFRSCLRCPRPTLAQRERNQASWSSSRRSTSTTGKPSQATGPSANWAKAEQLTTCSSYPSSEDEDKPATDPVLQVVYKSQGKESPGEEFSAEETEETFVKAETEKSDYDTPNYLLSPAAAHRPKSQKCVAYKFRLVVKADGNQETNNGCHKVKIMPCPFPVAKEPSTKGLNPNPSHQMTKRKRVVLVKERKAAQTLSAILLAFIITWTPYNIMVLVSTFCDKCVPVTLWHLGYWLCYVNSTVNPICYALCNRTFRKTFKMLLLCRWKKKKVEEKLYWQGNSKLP

[3] = biological target: Muscarinic acetylcholine receptor M3 (Homo sapiens, UniProt P20309); experiment: Antagonist activity at human muscarinic M3 receptor expressed in CHO-K1 cells assessed as inhibition of acetylcholine-induced calcium mobilization; assay type: functional, cell-based
[4] = biological target: T3, Muscarinic acetylcholine receptor M4 (Homo sapiens, UniProt P08173); experiment: Antagonist activity at human muscarinic M4 receptor expressed in CHO-K1 cells coexpressing Gqi5 chimeric G-protein assessed as inhibition of acetylcholine-induced calcium mobilization; assay type: functional, cell-based; how it was run: as §1
T3 sequence (P08173 whole entry): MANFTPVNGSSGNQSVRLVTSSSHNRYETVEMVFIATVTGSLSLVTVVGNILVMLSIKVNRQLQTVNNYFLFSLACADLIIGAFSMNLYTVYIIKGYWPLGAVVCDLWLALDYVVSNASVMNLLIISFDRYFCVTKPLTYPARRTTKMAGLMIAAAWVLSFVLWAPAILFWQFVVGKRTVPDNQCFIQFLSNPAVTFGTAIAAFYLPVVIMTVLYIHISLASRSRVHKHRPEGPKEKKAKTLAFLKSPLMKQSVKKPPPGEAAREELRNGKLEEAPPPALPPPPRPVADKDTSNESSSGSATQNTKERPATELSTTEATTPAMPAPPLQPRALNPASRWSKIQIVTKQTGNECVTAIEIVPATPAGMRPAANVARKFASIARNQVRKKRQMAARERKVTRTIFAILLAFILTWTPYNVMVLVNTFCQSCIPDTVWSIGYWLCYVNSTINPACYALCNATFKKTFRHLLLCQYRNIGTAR

[5] = biological target: T4, Muscarinic acetylcholine receptor M1 (Homo sapiens, UniProt P11229); experiment: Antagonist activity at human muscarinic M1 receptor expressed in CHO-K1 cells assessed as inhibition of acetylcholine-induced calcium mobilization; assay type: functional, cell-based
T4 sequence (P11229 whole entry): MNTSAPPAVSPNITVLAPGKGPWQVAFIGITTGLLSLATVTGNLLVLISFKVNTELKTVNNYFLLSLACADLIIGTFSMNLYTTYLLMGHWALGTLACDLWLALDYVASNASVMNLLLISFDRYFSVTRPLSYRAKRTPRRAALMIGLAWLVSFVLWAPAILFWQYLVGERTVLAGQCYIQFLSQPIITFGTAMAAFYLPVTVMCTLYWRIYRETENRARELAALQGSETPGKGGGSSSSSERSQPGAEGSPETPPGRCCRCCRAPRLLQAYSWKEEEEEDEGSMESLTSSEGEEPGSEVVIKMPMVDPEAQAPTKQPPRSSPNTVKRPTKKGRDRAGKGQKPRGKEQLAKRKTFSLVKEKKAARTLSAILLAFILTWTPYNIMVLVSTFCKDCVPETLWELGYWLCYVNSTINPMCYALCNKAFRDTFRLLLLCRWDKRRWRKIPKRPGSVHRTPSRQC

[6] = biological target: T5, Muscarinic acetylcholine receptor M5 (Homo sapiens) (UniProt P08912); experiment: Antagonist activity at human muscarinic M5 receptor expressed in CHO-K1 cells assessed as inhibition of acetylcholine-induced calcium mobilization at 10 uM; assay type: functional, cell-based
T5 sequence (whole entry): T2 sequence (P08912 whole entry)

[7] = Selectivity ratio of muscarinic M3 receptor over muscarinic M2 receptor

Chain of Muscarinic acetylcholine receptor M3 (P20309 whole entry): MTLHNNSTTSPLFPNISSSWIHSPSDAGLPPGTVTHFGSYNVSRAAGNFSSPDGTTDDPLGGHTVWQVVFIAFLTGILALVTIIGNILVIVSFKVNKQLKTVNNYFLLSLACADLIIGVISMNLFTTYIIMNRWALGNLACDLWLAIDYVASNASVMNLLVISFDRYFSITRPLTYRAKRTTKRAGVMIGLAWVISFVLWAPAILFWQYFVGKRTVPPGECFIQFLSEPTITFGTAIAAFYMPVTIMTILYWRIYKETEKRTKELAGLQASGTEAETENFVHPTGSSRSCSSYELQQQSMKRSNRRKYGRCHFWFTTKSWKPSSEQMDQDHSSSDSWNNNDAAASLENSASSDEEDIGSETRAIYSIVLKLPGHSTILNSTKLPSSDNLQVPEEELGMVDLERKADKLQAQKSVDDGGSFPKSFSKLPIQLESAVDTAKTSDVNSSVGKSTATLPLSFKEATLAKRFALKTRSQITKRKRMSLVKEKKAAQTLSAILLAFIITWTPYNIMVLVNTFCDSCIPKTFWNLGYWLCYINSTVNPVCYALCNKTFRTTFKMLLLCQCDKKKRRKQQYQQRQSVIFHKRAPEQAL

CCN1CCN(c2ccc(NC(=O)c3cccc(C(F)(F)F)c3)cc2Cl)CC1
IC50 [1]: > 10 µM
IC50 [2]: 4.1 µM
IC50 [3]: 4.3 µM
IC50 [4]: 3.7 µM
IC50 [5]: 2900 nM

CCN1CCN(c2ccc(NC(=O)c3ccccc3Cl)cc2Cl)CC1
IC50 [2]: 2.3 µM
IC50 [5]: 960 nM

CCN1CCN(c2ccc(NC(=O)c3ccccc3OC)cc2Cl)CC1
IC50 [2]: 1.3 µM
IC50 [3]: 5.6 µM
IC50 [5]: 820 nM

CCN1CCN(c2ccc(NC(=O)c3ccc(C)cc3)cc2Cl)CC1
IC50 [1]: > 10 µM
IC50 [2]: 6.9 µM
IC50 [3]: 3.7 µM
IC50 [4]: > 10 µM
IC50 [5]: 2900 nM

CCN1CCN(c2ccc(NC(=O)c3c(F)c(F)c(F)c(F)c3F)cc2Cl)CC1
IC50 [2]: 0.83 µM
IC50 [3]: 3.7 µM
IC50 [5]: 350 nM

CCN1CCN(c2ccc(NC(=O)c3ccc(OC)cc3)cc2Cl)CC1
IC50 [2]: > 10 µM
IC50 [3]: > 10 µM
IC50 [5]: 3200 nM

CCN1CCN(c2ccc(NC(=O)c3cc(C(F)(F)F)ccc3C(F)(F)F)cc2Cl)CC1
IC50 [1]: 2.7 µM
IC50 [2]: 4.1 µM
IC50 [3]: 4.2 µM
IC50 [4]: 1.5 µM
IC50 [5]: 490 nM

CCN1CCN(c2ccc(NC(=O)c3cccc(C)c3)cc2Cl)CC1
IC50 [2]: 3.5 µM
IC50 [3]: > 10 µM
IC50 [5]: 2100 nM

CCN1CCN(c2ccc(NC(=O)c3cc(C(F)(F)F)cc(C(F)(F)F)c3)cc2Cl)CC1
IC50 [6]: 10 µM
IC50 [1]: > 10 µM
IC50 [2]: > 10 µM
IC50 [3]: > 10 µM
IC50 [4]: 3.7 µM
IC50 [5]: 2600 nM

Cc1ccc(N2C[C@@H]3[C@H](C2)[C@H]3NC(=O)C(O)(c2ccccc2)C2CCCCC2)cc1 (stereo partly specified)
Selectivity ratio [7]: 20

CCN1CCN(c2ccc(NC(=O)c3ccc(F)c(F)c3)cc2Cl)CC1
IC50 [1]: > 10 µM
IC50 [2]: > 10 µM
IC50 [3]: > 10 µM
IC50 [4]: > 10 µM
IC50 [5]: 4700 nM

CCN1CCN(c2ccc(NC(=O)c3ccccc3)cc2Cl)CC1
IC50 [1]: > 10 µM
IC50 [2]: > 10 µM
IC50 [3]: > 10 µM
IC50 [4]: > 10 µM
IC50 [5]: 3200 nM
